Laboratory results taken from ChEMBL document CHEMBL1147503, “Syntheses and structure-activity relationship studies of piperidine-substituted quinolones as nonpeptide gonadotropin releasing hormone antagonists” (Bioorg Med Chem Lett, 2004).

Legend:
[1] = target: T1, Gonadotropin-releasing hormone receptor (Rattus norvegicus, UniProt P30969); assay: Inhibitory concentration against binding of rat Gonadotropin-releasing hormone receptor using [125I]buserelin
T1 sequence (P30969 whole entry): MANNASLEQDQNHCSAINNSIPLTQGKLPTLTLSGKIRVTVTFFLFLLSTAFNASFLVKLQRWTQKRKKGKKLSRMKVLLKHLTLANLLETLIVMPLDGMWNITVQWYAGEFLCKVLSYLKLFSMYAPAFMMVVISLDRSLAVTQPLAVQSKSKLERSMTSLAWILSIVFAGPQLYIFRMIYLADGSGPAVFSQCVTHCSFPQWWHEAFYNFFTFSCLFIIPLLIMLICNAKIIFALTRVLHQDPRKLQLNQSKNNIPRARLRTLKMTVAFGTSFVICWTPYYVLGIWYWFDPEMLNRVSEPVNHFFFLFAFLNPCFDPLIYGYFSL

[2] = target: T2, Gonadotropin-releasing hormone receptor (Homo sapiens, UniProt P30968); assay: Inhibitory concentration against binding of [125I]buserelin to human Gonadotropin-releasing hormone receptor
T2 sequence (P30968 whole entry): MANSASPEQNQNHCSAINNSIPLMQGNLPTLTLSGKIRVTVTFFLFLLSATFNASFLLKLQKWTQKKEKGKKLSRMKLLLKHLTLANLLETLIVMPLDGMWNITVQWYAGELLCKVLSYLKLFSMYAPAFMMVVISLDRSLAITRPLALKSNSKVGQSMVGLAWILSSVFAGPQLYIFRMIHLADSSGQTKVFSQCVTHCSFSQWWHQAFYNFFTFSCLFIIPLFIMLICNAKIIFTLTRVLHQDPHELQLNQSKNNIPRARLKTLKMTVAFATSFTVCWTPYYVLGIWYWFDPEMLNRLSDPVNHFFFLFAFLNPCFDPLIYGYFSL
Method in brief: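 Competitive displacement of the GnRH receptor agonist radioligand [125I]buserelin from the human GnRH receptor, with 0.1% BSA present in the binding assay.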

CHO = assay: In vitro inhibitory concentration against GnRH-stimulated phosphatidyl inositol hydrolysis by cloned chinese hamster ovary cells stably expressing human GnRH receptor; assay type: functional, cell-based; conditions: Cricetulus griseus
[3] = target: T3, Gonadotropin-releasing hormone receptor (Rattus norvegicus) (UniProt P30969); assay: Inhibitory activity against binding of rat Gonadotropin-releasing hormone receptor using [125I]buserelin at 10 uM
T3 sequence (whole entry): T1 sequence (P30969 whole entry)

[4] = Clearance rate in dog; assay type: ADME, organism-based, Canis lupus familiaris; conditions: in vivo, read-out: Clearance rate
[5] = Oral bioavailability in dog; assay type: ADME, organism-based, Canis lupus familiaris; conditions: in vivo

Cc1cc(C)cc(-c2c(OCC[C@@H]3CCC[C@H](CCCc4ccccc4)N3)c3cc([N+](=O)[O-])c(Cl)cc3[nH]c2=O)c1
IC50 [1]: 400 nM

CCC1CCC[C@@H](CCOc2c(-c3cc(C)cc(C)c3)c(=O)[nH]c3cc(Cl)c(C(=O)Nc4ccncn4)cc23)N1 (stereo not given in full)
IC50 [2]: 5.7 nM

CC[C@H]1CCC[C@@H](CCOc2c(-c3cc(C)cc(C)c3)c(O)nc3cc(Cl)c([N+](=O)[O-])cc23)N1
IC50 [1]: 18 nM

Cc1cc(-c2c(OCC[C@@H]3CCC[C@H](C)N3)c3cc(C(=O)Nc4ccncn4)c(Cl)cc3[nH]c2=O)cc(C)c1C
IC50 (CHO): 9.8 nM | IC50 [2]: 0.6 nM

Cc1cc(C)cc(-c2c(O)nc3cc(Cl)c([N+](=O)[O-])cc3c2OCCc2ccccn2)c1
inhibition [3]: 86%

Cc1cc(C)cc(-c2c(O)nc3cc(Cl)c(C(=O)Nc4ccncn4)cc3c2OCC[C@@H]2CCCCN2)c1
IC50 (CHO): 5 nM

Cc1cc(C)cc(-c2c(O)nc3cc(Cl)c([N+](=O)[O-])cc3c2OCC[C@@H]2Cc3ccccc3CN2)c1
IC50 [1]: 70 nM

Cc1cc(C)cc(-c2c(O)nc3cc(Cl)c([N+](=O)[O-])cc3c2OCC[C@@H]2CCC[C@H](C)N2)c1
IC50 [1]: 15 nM

Cc1cc(C)cc(-c2c(OCC[C@@H]3CCC[C@H](C)N3)c3cc(C(=O)Nc4ccncn4)c(Cl)cc3[nH]c2=O)c1
IC50 (CHO): 8.7 nM | IC50 [2]: 0.5 nM

Cc1cc(C)cc(-c2c(OCCC3CCC(C)CN3)c3cc([N+](=O)[O-])c(Cl)cc3[nH]c2=O)c1 (stereo not given)
IC50 [1]: 63 nM

Cc1cc(-c2c(OCC[C@@H]3CCCC(C(F)(F)F)N3)c3cc(C(=O)Nc4ccncn4)c(Cl)cc3[nH]c2=O)cc(C)c1C (stereo not given in full)
clearance [4]: 21.6 mL/min/kg | IC50 (CHO): 18 nM | bioavailability [5]: 14.6% | IC50 [2]: 2 nM

Cc1cc(C)cc(-c2c(O)nc3cc(Cl)c([N+](=O)[O-])cc3c2OCCC2CCc3ccccc3N2)c1 (stereo not given)
inhibition [3]: 85%

Cc1cc(C)cc(-c2c(O)nc3cc(Cl)c([N+](=O)[O-])cc3c2OCCC2CCCCN2)c1 (single isomer, unassigned)
IC50 [1]: 10 nM

Cc1cc(C)cc(-c2c(O)nc3cc(Cl)c([N+](=O)[O-])cc3c2OCCC2NCCCC2C)c1 (stereo not given)
IC50 [1]: 45 nM

Cc1cc(C)cc(-c2c(OCCC3NCCc4ccccc43)c3cc([N+](=O)[O-])c(Cl)cc3[nH]c2=O)c1 (stereo not given)
IC50 [1]: 750 nM

Cc1cc(C)cc(-c2c(OCC[C@@H]3CCC[C@@H](C)N3)c3cc(C(=O)Nc4ccncn4)c(Cl)cc3[nH]c2=O)c1
IC50 (CHO): 11.5 nM | IC50 [2]: 0.5 nM

Cc1cc(-c2c(O)nc3cc(Cl)c(C(=O)Nc4ccncn4)cc3c2OCC[C@@H]2CCCCN2)cc(C)c1C
clearance [4]: 36.8 mL/min/kg | IC50 (CHO): 2.2 nM | bioavailability [5]: 4.4%
